ChEMBL document CHEMBL4138161, “Discovery of simplified sampangine derivatives as novel fungal biofilm inhibitors” (Eur J Med Chem, 2018)
In brackets after ≈: the same amount, converted by molar mass. Activity calls are given as the source filed them. The rule behind the calls is not given here.

What was measured:
Candida albicans [1] = experiment: Antibiofilm activity against Candida albicans SC5314 assessed down regulation of UME6 gene at 0.4 ug/ml after 1 hr by qRT-PCR analysis; type: functional, organism-based
In short: (§1)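 Biofilm grown in dishes with 0.4 µg/mL compound or DMSO control for 1 h; total RNA isolated and transcripts quantified by real-time RT-PCR. Normalized to 18S rRNA, expressed as fold change vs untreated SC5314. Mean ± SD of three independent experiments.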

Candida albicans [2] = experiment: Antibiofilm activity against Candida albicans SC5314 assessed as disruption of biofilm formation at 0.8 ug/ml after 24 hrs by scanning electron microscopic analysis; type: functional, organism-based
In short: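 Biofilm SEM: cells adhered to poly-L-lysine-coated glass disks, 90 min static at 37°C; non-adherent cells removed, then grown in fresh RPMI 1640 with compound at 37°C for 24 h. Fixed in 2% glutaraldehyde in 0.15 M sodium cacodylate (pH 7.2) for 2 h, graded ethanol dehydration, dried 1 h, gold-coated and imaged by SEM.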

Candida albicans [3] = experiment: Antibiofilm activity against Candida albicans SC5314 assessed inhibition of yeast-to-hypha morphological transition at 0.5 ug/ml after 3 hrs; type: functional, organism-based
In short: (§2)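 Yeast-to-hypha transition in YPD with 10% (v/v) FBS across compound concentrations; cell morphology photographed after 3 h at 37°C.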

Candida albicans [4] = experiment: Antibiofilm activity against Candida albicans SC5314 assessed inhibition of yeast-to-hypha morphological transition at 0.25 ug/ml after 3 hrs; type: functional, organism-based
In short: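 Cells were induced to form hyphae in YPD with 10% (vol/vol) fetal bovine serum at 37°C for 3 h with compound. Cell morphology was then photographed. Strains were routinely grown beforehand in YPD at 30°C with shaking.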

Candida albicans [5] = experiment: Antibiofilm activity against Candida albicans SC5314 cultured in RPMI 1640 media assessed inhibition of yeast-to-hypha morphological transition after 3 hrs; type: functional, organism-based
In short: (§3)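 Hyphal induction in Lee's (pH 6.8), Spider, SLAD or RPMI 1640 medium with compound; morphology assessed by microscopy.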

Candida albicans [6] = experiment: Antibiofilm activity against Candida albicans SC5314 cultured in Lee media assessed inhibition of yeast-to-hypha morphological transition after 3 hrs; type: functional, organism-based; in short: as §3
Candida albicans [7] = experiment: Antibiofilm activity against Candida albicans SC5314 assessed down regulation of ECE1 gene at 0.4 ug/ml after 1 hr by qRT-PCR analysis; type: functional, organism-based; in short: as §1
Nannizzia gypsea = experiment: Antifungal activity against Microsporum gypseum Cmccfmza after 24 hrs by spectrophotometric analysis; type: functional
In short: (§4)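 Broth microdilution in RPMI 1640, inoculum 5×10^3 CFU/mL, compounds from 6.4 mg/mL DMSO stocks, 35 ℃ for 24 h. Growth read as OD600; MIC80 taken as lowest concentration giving 80% growth inhibition. Triplicate.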

Candida albicans [8] = experiment: Antibiofilm activity against Candida albicans SC5314 assessed down regulation of HWP1 gene at 0.4 ug/ml after 1 hr by qRT-PCR analysis; type: functional, organism-based; in short: as §1
Candida albicans [9] = experiment: Antibiofilm activity against Candida albicans SC5314 assessed down regulation of RAS1 gene at 0.4 ug/ml after 1 hr by qRT-PCR analysis; type: functional, organism-based; in short: as §1
Candida albicans [10] = experiment: Antibiofilm activity against Candida albicans SC5314 cultured in SLAD media assessed inhibition of yeast-to-hypha morphological transition after 3 hrs; type: functional, organism-based; in short: as §3
Candida albicans [11] = experiment: Antibiofilm activity against Candida albicans SC5314 assessed down regulation of CYR1 gene at 0.4 ug/ml after 1 hr by qRT-PCR analysis; type: functional, organism-based; in short: as §1
CAPAN-1 = experiment: Cytotoxicity against human Capan1 cells assessed as cell growth inhibition after 48 hrs by CCK8 assay; type: cell-based; conditions: CAPAN-1, 48 h
Candida albicans [12] = experiment: Antibiofilm activity against Candida albicans SC5314 assessed down regulation of EAP1 gene at 0.4 ug/ml after 1 hr by qRT-PCR analysis; type: functional, organism-based; in short: as §1
Candida albicans [13] = experiment: Antifungal activity against Candida albicans SC5314 after 48 hrs by spectrophotometric analysis; type: functional; conditions: SC5314, 48 h
Candida albicans [14] = experiment: Antifungal activity against Candida albicans infected in Sprague-Dawley rat vaginal infection model assessed as reduction in vaginal fungal burden at 1 mg/kg, administered intravaginally on day 1 to day 3 post fungal inoculation measured on day 4; type: functional, organism-based
In short: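 Ovariectomized rats inoculated intravaginally with 0.1 mL of 1×10^7 CFU/mL C. albicans on days 10, 11 and 12 after surgery. Compound in saline with 1% DMSO (2, 4, 8 mg/mL) given intravaginally on days 1–3 post-inoculation. On day 4, 100 µL vaginal fluid plated on chloramphenicol SDA agar for CFU counts.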

Cryptococcus neoformans = experiment: Antifungal activity against Cryptococcus neoformans 32609 after 24 hrs by spectrophotometric analysis; type: functional; conditions: Cryptococcus neoformans, 32609, 24 h; in short: as §4
Candida albicans [15] = experiment: Antibiofilm activity against Candida albicans SC5314 assessed down regulation of ALS3 gene at 0.4 ug/ml after 1 hr by qRT-PCR analysis; type: functional, organism-based; in short: as §1
Candida albicans [16] = experiment: Antibiofilm activity against Candida albicans SC5314 assessed down regulation of EFG1 gene at 0.4 ug/ml after 1 hr by qRT-PCR analysis; type: functional, organism-based; in short: as §1
Candida albicans [17] = experiment: Antifungal activity against fluconazole-resistant Candida albicans clinical isolate 1010 after 24 hrs by spectrophotometric analysis; type: functional; conditions: isolate 1010, 24 h
In short: (§5)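 Broth microdilution (MIC80) against fluconazole-resistant clinical C. albicans isolates from a Shanghai hospital. Strains were grown in YPD at 30 ℃. Compounds came from 6.4 mg/mL DMSO stocks and were tested over a concentration series on 5×10^3 CFU/mL inoculum in RPMI 1640 at 35 ℃ for 24 h. OD600 was read; MIC80 is the lowest concentration giving 80% growth inhibition. Done in triplicate.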

Candida albicans [18] = experiment: Antibiofilm activity against Candida albicans SC5314 cultured in Spider media assessed inhibition of yeast-to-hypha morphological transition after 3 hrs; type: functional, organism-based; in short: as §3
Candida albicans [19] = experiment: Antibiofilm activity against Candida albicans SC5314 cultured in YPD media containing 10% FBS assessed inhibition of yeast-to-hypha morphological transition after 3 hrs; type: functional, organism-based; in short: as §2
Nakaseomyces glabratus = experiment: Antifungal activity against Candida glabrata 537 after 24 hrs by spectrophotometric analysis; type: functional; conditions: Nakaseomyces glabratus, 537, 24 h; in short: as §4
Candida parapsilosis = experiment: Antifungal activity against Candida parapsilosis 22019 after 24 hrs by spectrophotometric analysis; type: functional; conditions: Lodderomyces parapsilosis, 22019, 24 h; in short: as §4
Candida albicans [20] = experiment: Antifungal activity against fluconazole-resistant Candida albicans clinical isolate 103 after 24 hrs by spectrophotometric analysis; type: functional; conditions: isolate 103, 24 h; in short: as §5
Candida albicans [21] = experiment: Antifungal activity against fluconazole-resistant Candida albicans clinical isolate 032 after 24 hrs by spectrophotometric analysis; type: functional; conditions: isolate 032, 24 h; in short: as §5
Caenorhabditis elegans = experiment: Toxicity in Caenorhabditis elegans AU37 at 6.25 to 100 ug/ml after 2 days; type: organism-based; conditions: in vivo, 48 h
In short: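 Nematodes placed in medium containing a range of compound concentrations, held at 25 ℃ for 2 d, checked daily and photographed on day 2.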

Candida albicans [22] = experiment: Antifungal activity against fluconazole-resistant Candida albicans isolate J38 clinical isolate after 24 hrs by spectrophotometric analysis; type: functional; conditions: isolate J38, 24 h; in short: as §5
Trichophyton rubrum = experiment: Antifungal activity against Trichophyton rubrum Cmccftla after 24 hrs by spectrophotometric analysis; type: functional; in short: as §4
Candida albicans [23] = experiment: Antibiofilm activity against Candida albicans SC5314 assessed down regulation of CEK1 gene at 0.4 ug/ml after 1 hr by qRT-PCR analysis; type: functional, organism-based; in short: as §1

Structure (SMILES) | Activity (Candida albicans [1]) | Activity (Candida albicans [2]) | Activity (Candida albicans [3]) | Activity (Candida albicans [4]) | Activity (Candida albicans [5]) | Activity (Candida albicans [6]) | Activity (Candida albicans [7]) | MIC80 (Nannizzia gypsea) [µg/mL] | Activity (Candida albicans [8]) | Activity (Candida albicans [9]) | Activity (Candida albicans [10]) | Activity (Candida albicans [11]) | IC50 (CAPAN-1) [µM] | Activity (Candida albicans [12]) | MIC80 (Candida albicans [13]) [µg/mL] | Activity (Candida albicans [14]) | MIC80 (Cryptococcus neoformans) [µg/mL] | Activity (Candida albicans [15]) | Activity (Candida albicans [16]) | MIC80 (Candida albicans [17]) [µg/mL] | further results
CCCc1ccnc2c1C(=O)c1sc([N+](=O)[O-])cc1C2=O | Active | Active | Active | Active | Dose-dependent effect | Dose-dependent effect | Active | 2 (≈ 6.62 µM) | Active | Active | Dose-dependent effect | Active | > 100 | Active | 0.5 (≈ 1.65 µM) | Active | 1 (≈ 3.31 µM) | Active | Active | 0.5 (≈ 1.65 µM) | Activity (Candida albicans [18]): Dose-dependent effect; Activity (Candida albicans [19]): Dose-dependent effect; MIC80 (Nakaseomyces glabratus): 2 µg/mL (≈ 6.62 µM); MIC80 (Candida parapsilosis): 0.5 µg/mL (≈ 1.65 µM); MIC80 (Candida albicans [20]): 0.5 µg/mL (≈ 1.65 µM); MIC80 (Candida albicans [21]): 1 µg/mL (≈ 3.31 µM); Activity (Caenorhabditis elegans): Non-Toxic; MIC80 (Candida albicans [22]): 1 µg/mL (≈ 3.31 µM); MIC80 (Trichophyton rubrum): 2 µg/mL (≈ 6.62 µM); Activity (Candida albicans [23]): Active
CCc1ccnc2c1C(=O)c1sc([N+](=O)[O-])cc1C2=O | Active | Active | Active | Active | Dose-dependent effect | Dose-dependent effect | Active | 2 (≈ 6.94 µM) | Active | Active | Dose-dependent effect | Active | > 100 | Active | 0.25 (≈ 0.867 µM) | Active | 1 (≈ 3.47 µM) | Active | Active | 0.25 (≈ 0.867 µM) | Activity (Candida albicans [18]): Dose-dependent effect; Activity (Candida albicans [19]): Dose-dependent effect; MIC80 (Nakaseomyces glabratus): 2 µg/mL (≈ 6.94 µM); MIC80 (Candida parapsilosis): 1 µg/mL (≈ 3.47 µM); MIC80 (Candida albicans [20]): 0.25 µg/mL (≈ 0.867 µM); MIC80 (Candida albicans [21]): 0.5 µg/mL (≈ 1.73 µM); Activity (Caenorhabditis elegans): Non-Toxic; MIC80 (Candida albicans [22]): 0.25 µg/mL (≈ 0.867 µM); MIC80 (Trichophyton rubrum): 0.5 µg/mL (≈ 1.73 µM); Activity (Candida albicans [23]): Active
